In ChEMBL document CHEMBL1157362, “Pharmacokinetics of the anti-human immunodeficiency virus agent 1-(beta-D-dioxolane)thymine in rhesus monkeys” (Antimicrob Agents Chemother, 2007):
Each block holds one compound with its values, some of them ahead of it.

Assays:
[1] = Oral bioavailability in rhesus monkey; type: ADME, organism-based, Macaca mulatta; conditions: in vivo
[2] = Oral bioavailability in rhesus monkey at 60 mg/kg; type: ADME, organism-based, Macaca mulatta; conditions: in vivo
[3] = Terminal phase half life in rhesus monkey; type: ADME, organism-based, Macaca mulatta; conditions: in vivo
[4] = Ratio of drug level in cerebrospinal fluid to plasma of rhesus monkey at 33.3 mg/kg, iv after 1 hr; type: ADME, organism-based, Macaca mulatta, CSF/Plasma; set-up: dose 33.3 mg/kg, route intravenous
How it was run: (§1)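 CSF was taken by cisternal or lumbar tap at 1 and 2 h after a 33.3 mg/kg i.v. or oral dose, along with femoral-vein serum. Both were quantified by HPLC-UV at 266 nm with AZT internal standard. The ratio was CSF concentration divided by serum concentration at the same time.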

[5] = Ratio of drug level in cerebrospinal fluid to plasma of rhesus monkey at 33.3 mg/kg, iv after 2 hrs; type: ADME, organism-based, Macaca mulatta, CSF/Plasma; set-up: dose 33.3 mg/kg, route intravenous; how it was run: as §1
[6] = Tmax in rhesus monkey at 33.3 mg/kg, po; type: ADME, organism-based, Macaca mulatta; set-up: dose 33.3 mg/kg, route oral; conditions: in vivo
How it was run: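 Oral gastric-intubation dose of 33.3 mg/kg in water given to rhesus monkeys under ketamine/Telazol anesthesia. Serial femoral-vein serum was sampled from 0.25 to 24 h and assayed by reverse-phase HPLC-UV at 266 nm. Time of peak was taken from a two-compartment model fitted with an absorption lag.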

[7] = Renal clearance in rhesus monkey at 33.3 mg/kg, iv; type: ADME, organism-based, Macaca mulatta, Kidney; set-up: dose 33.3 mg/kg, route intravenous; conditions: in vivo, read-out: CL_renal (converted)
How it was run: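 Renal clearance was derived by fitting 0–8 h urinary excretion (HPLC-UV) to dXu/dt = Clrenal x Cp. Cp was the serum concentration predicted by the two-compartment serum fit, and the urine fit was unweighted. Dose was 33.3 mg/kg.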

[8] = Mean residence time in rhesus monkey at 33.3 mg/kg, iv; type: ADME, organism-based, Macaca mulatta; set-up: dose 33.3 mg/kg, route intravenous; conditions: in vivo
How it was run: (§2)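 Rhesus monkeys (three) got a single 33.3 mg/kg dose orally by gastric intubation in water, then i.v. in saline after a washout of at least 4 weeks. Animals were under ketamine/Telazol anesthesia. Femoral-vein blood was drawn at 0–24 h. Serum was acetonitrile-extracted with AZT internal standard and assayed by HPLC-UV at 266 nm. Parameters came from a simultaneous two-compartment fit weighted 1/(predicted)2. F was from AUCoral = F x AUCi.v.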

[9] = Biodistribution in rhesus monkey urine assessed as dose recovered unchanged at 33.3 mg/kg, iv after 8 hrs; type: ADME, organism-based, Macaca mulatta; set-up: dose 33.3 mg/kg, route intravenous; conditions: read-out: Drug uptake
How it was run: (§3)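 Monkeys were catheterized and dosed with 33.3 mg/kg by i.v. or oral route under anesthesia. Urine was collected in intervals over 0–8 h. Untreated urine was incubated 12 h at 37°C in acetate/phosphate buffer pH 5.8 and spiked with AZT internal standard. Unchanged drug was quantified by HPLC-UV at 266 nm against urine standard curves of 0.1–100 µg/ml.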

[10] = Central volume of distribution in rhesus monkey at 33.3 mg/kg, iv; type: ADME, organism-based, Macaca mulatta; set-up: dose 33.3 mg/kg, route intravenous; conditions: in vivo, read-out: Vc; how it was run: as §2
[11] = Cmax in rhesus monkey at 33.3 mg/kg, po; type: ADME, organism-based, Macaca mulatta; set-up: dose 33.3 mg/kg, route oral; conditions: in vivo; how it was run: as §2
Rhesus monkey [12] = assay: Tlag in rhesus monkey at 33.3 mg/kg, po; conditions: in vivo
[13] = Ratio of drug level in cerebrospinal fluid to plasma of rhesus monkey at 33.3 mg/kg, po after 1 hr; type: ADME, organism-based, Macaca mulatta, CSF/Plasma; set-up: dose 33.3 mg/kg, route oral; how it was run: as §1
[14] = Drug level in rhesus monkey cerebrospinal fluid at 33.3 mg/kg, iv after 1 hr; type: ADME, organism-based, Macaca mulatta; set-up: dose 33.3 mg/kg, route intravenous; conditions: read-out: Drug uptake
How it was run: (§4)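 Cerebrospinal fluid was drawn by cisternal or lumbar tap 1 and 2 h after a 33.3 mg/kg i.v. or oral dose in anesthetized rhesus monkeys. Samples were kept frozen at –70°C. AZT internal standard was added, and the sample was injected directly for HPLC-UV at 266 nm against water-based standards of 0.1–25 µg/ml.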

[15] = Biodistribution in rhesus monkey urine assessed as dose recovered unchanged at 33.3 mg/kg, po after 8 hrs; type: ADME, organism-based, Macaca mulatta; set-up: dose 33.3 mg/kg, route oral; conditions: read-out: Drug uptake; how it was run: as §3
Rhesus monkey [16] = assay: Drug elimination in rhesus monkey assessed as beta-dioxolane-thymine-glucuronide elimination at 33.3 mg/kg, po; type: ADME, organism-based, Macaca mulatta; set-up: dose 33.3 mg/kg, route oral; conditions: in vivo
How it was run: (§5)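 Glucuronide was estimated indirectly in 0–8 h urine after a 33.3 mg/kg i.v. or oral dose. Urine was treated with β-glucuronidase (500 U/ml, freshly prepared) in acetate/phosphate buffer pH 5.8 for 12 h at 37°C. Untreated urine served as the parallel sample. Glucuronide was taken as the difference in parent drug between the two samples by HPLC-UV. Its presence was screened by ESI MS/MS.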

[17] = AUC in rhesus monkey at 33.3 mg/kg, iv; type: ADME, organism-based, Macaca mulatta; set-up: dose 33.3 mg/kg, route intravenous; conditions: plasma; how it was run: as §2
[18] = Terminal phase half life in rhesus monkey at 33.3 mg/kg, iv; type: ADME, organism-based, Macaca mulatta; set-up: dose 33.3 mg/kg, route intravenous; conditions: in vivo; how it was run: as §2
[19] = AUC in rhesus monkey at 33.3 mg/kg, po; type: ADME, organism-based, Macaca mulatta; set-up: dose 33.3 mg/kg, route oral; conditions: plasma; how it was run: as §2
[20] = Volume of distribution at steady state in rhesus monkey at 33.3 mg/kg, iv; type: ADME, organism-based, Macaca mulatta; set-up: dose 33.3 mg/kg, route intravenous; conditions: in vivo, read-out: Vdss; how it was run: as §2
[21] = Ratio of drug level in cerebrospinal fluid to plasma of rhesus monkey at 33.3 mg/kg, po after 2 hrs; type: ADME, organism-based, Macaca mulatta, CSF/Plasma; set-up: dose 33.3 mg/kg, route oral; how it was run: as §1
[22] = Drug level in rhesus monkey cerebrospinal fluid at 33.3 mg/kg, po after 1 hr; type: ADME, organism-based, Macaca mulatta; set-up: dose 33.3 mg/kg, route oral; conditions: read-out: Drug uptake; how it was run: as §4
[23] = Drug level in rhesus monkey cerebrospinal fluid at 33.3 mg/kg, iv after 2 hrs; type: ADME, organism-based, Macaca mulatta; set-up: dose 33.3 mg/kg, route intravenous; conditions: read-out: Drug uptake; how it was run: as §4
[24] = Mean residence time in rhesus monkey at 33.3 mg/kg, po; type: ADME, organism-based, Macaca mulatta; set-up: dose 33.3 mg/kg, route oral; conditions: in vivo; how it was run: as §2
Rhesus monkey [25] = assay: Drug elimination in rhesus monkey assessed as beta-dioxolane-thymine-glucuronide elimination at 33.3 mg/kg, iv; type: ADME, organism-based, Macaca mulatta; set-up: dose 33.3 mg/kg, route intravenous; conditions: in vivo; how it was run: as §5
[26] = Systemic clearance in rhesus monkey at 33.3 mg/kg, iv; type: ADME, organism-based, Macaca mulatta; set-up: dose 33.3 mg/kg, route intravenous; conditions: in vivo; how it was run: as §2
[27] = Oral bioavailability in rhesus monkey at 33.3 mg/kg; type: ADME, organism-based, Macaca mulatta; conditions: in vivo; how it was run: as §2
[28] = Drug level in rhesus monkey cerebrospinal fluid at 33.3 mg/kg, po after 2 hrs; type: ADME, organism-based, Macaca mulatta; set-up: dose 33.3 mg/kg, route oral; conditions: read-out: Drug uptake; how it was run: as §4
[29] = Cmax in rhesus monkey; type: ADME, organism-based, Macaca mulatta; conditions: in vivo
[30] = Central volume of distribution in rhesus monkey; type: ADME, organism-based, Macaca mulatta; conditions: in vivo, read-out: Vc
[31] = Volume of distribution at steady state in rhesus monkey; type: ADME, organism-based, Macaca mulatta; conditions: in vivo, read-out: Vdss
Rhesus monkey [32] = assay: AUC in rhesus monkey; type: ADME, organism-based, Macaca mulatta, Plasma; conditions: in vivo
[33] = Drug elimination in monkey urine after 30 days; type: ADME, organism-based, Macaca mulatta; conditions: rhesus monkey, Activity
[34] = Oral bioavailability in cynomolgus monkey; type: ADME, organism-based, Macaca fascicularis; conditions: in vivo
[35] = Oral bioavailability in human; type: ADME, organism-based; conditions: in vivo
[36] = Oral bioavailability in mouse; type: ADME, organism-based; conditions: in vivo

SMILES: Cc1cn([C@H]2C[C@H](N=[N+]=[N-])[C@@H](CO)O2)c(=O)[nH]c1=O [ZIDOVUDINE]
bioavailability [2]: 90%
half-life [3]: 0.8 h

SMILES: Cc1cn([C@H]2C=C[C@@H](CO)O2)c(=O)[nH]c1=O [STAVUDINE]
dose excreted at 720 h [33]: < 50%
bioavailability [2]: 25%
bioavailability [34]: 83%
half-life [3]: 0.8 h
bioavailability [35]: 100%
bioavailability [36]: 100%

Further lines, results first:

bioavailability [1]: 30%
SMILES: Nc1nc(N)c2ncn([C@H]3CO[C@@H](CO)O3)c2n1 [AMDOXOVIR]

Kp at 1 h [4]: 0.09
Kp at 2 h [5]: 0.18
Tmax [6]: 0.5 h
CL renal [7]: 3 mL/min/kg
MRT [8]: 2.88 h
dose excreted at 8 h [9]: 40%
Vd [10]: 0.52 L/kg
Cmax [11]: 105 µM
Tlag (Rhesus monkey [12]): 0.51 h
Kp at 1 h [13]: 0.05
concentration at 1 h [14]: 7.8 µM
dose excreted at 8 h [15]: 48%
Drug uptake (Rhesus monkey [16]): 8%
AUC [17]: 416 µM·h
half-life [18]: 2.16 h
AUC [19]: 387 µM·h
Vd [20]: 1.02 L/kg
Kp at 2 h [21]: 0.06
concentration at 1 h [22]: 3.2 µM
concentration at 2 h [23]: 12.3 µM
MRT [24]: 3.26 h
Drug uptake (Rhesus monkey [25]): 4%
clearance [26]: 6 mL/min/kg
bioavailability [27]: 95%
concentration at 2 h [28]: 4.2 µM
SMILES: Cc1cn([C@H]2CO[C@@H](CO)O2)c(=O)[nH]c1=O

Cmax [29]: 50 µM
SMILES: Nc1nc2c(ncn2[C@H]2CO[C@@H](CO)O2)c(=O)[nH]1

Vd [30]: 0.53 L/kg
bioavailability [1]: 38%
half-life [3]: 2.48 h
Vd [31]: 0.53 L/kg
AUC (Rhesus monkey [32]): 197 µM·h
Cmax [29]: 34.4 µM
SMILES: Nc1nc(=O)n([C@H]2CO[C@@H](CO)O2)cc1F
